Measurements as given in PMC5598146 (Toxicology Reports, 2015).
“Also recorded” adds a separate entry of the source.

What was measured:
[1] = test system: human peripheral blood lymphocytes (HPBL); test: In vitro chromosome aberration test; format: cell-based; conditions: 125-500 ug/mL, 3 h ±S9, 20 h -S9
Method in brief: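 Human peripheral blood lymphocytes were exposed to the sodium salt of the test compound (0–500 µg/mL) per OECD 473, with solvent and positive controls (mitomycin C −S9, cyclophosphamide +S9). Exposures: 3 h and 20 h without S9, and 3 h with S9 from phenobarbital/5,6-benzoflavone-induced male Sprague-Dawley rat liver. Structural and numerical aberrations were scored at 125, 250 and 500 µg/mL for each condition.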

[2] = Excretion in urine and feces of rats; format: in vivo, Sprague-Dawley rats; conditions: 10 mg/kg oral
[3] = Pharmacokinetics and oral bioavailability in rats; format: in vivo, Sprague-Dawley rats; conditions: for half-life / bioavailability / clearance / Tmax: rat, plasma
[4] = test system: S. typhimurium strains TA98 and TA100; test: Abbreviated Ames; format: cell-based; conditions: plate incorporation, up to 5000 μg/plate, ±S9
Method in brief: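 Salmonella TA98 and TA100 plate-incorporation assay per OECD 471, run with and without rat liver S9. Test compound and its decarboxylated impurity were tested at concentrations up to and including 5000 µg/plate, with vehicle and positive controls. Revertant colony counts were compared with vehicle control, and bacterial toxicity was recorded.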

Swiss albino (CD-1) mice = test: In vivo mouse micronucleus assay; conditions: 500-2000 mg/kg bw oral, male mice
[5] = In vitro oxidative metabolism, human liver microsomes; format: in vitro ADME
Method in brief: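 Pooled mixed-gender liver microsomes (human or Sprague-Dawley rat) were incubated with test compound plus NADPH for 60 min at 37 °C, then quenched with acetonitrile. Controls: time-zero and 60-min incubations without NADPH, plus testosterone incubations to confirm microsomal activity. Metabolites were sought by LC/MS full-scan analysis with UV detection at 214, 240 and 254 nm.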

[6] = test system: S. typhimurium strains TA98, TA100, TA1535, TA1537 and E. coli strain WP2 uvrA; test: Bacterial reverse mutation test; format: cell-based, Escherichia coli; conditions: 51-5000 ug/plate, plate incorporation and pre-incubation, ±S9
Sprague-Dawley rats = test: 90-Day subchronic toxicity study; format: in vivo, rat; conditions: 90 days
Method in brief: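 Male and female Crl:CD(SD) rats, 20/sex/group, fed 0 (basal diet), 30, 60 or 100 mg/kg/day in the diet for 90 days. […] End-points: functional observation battery, motor activity, body weight gain, food consumption, hematology, clinical chemistry, urinalysis, organ weights, necropsy, and histopathology of at least 53 tissues (control and high dose only).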

[7] = Toxicokinetics in the 90-day dietary study; format: in vivo, Sprague-Dawley rats; conditions: for AUC(0-t): Sprague-Dawley [Crl:CD(SD)], rat, in vivo, po, AUC(0-24)

SMILES: Cc1nc2cccc(OCC(C)(C)C(=O)NC(C)C)c2c(N)c1C(=O)O [S9632, 4-amino-5-(3-(isopropylamino)-2,2-dimethyl-3-oxopropoxy)-2-methylquinoline-3-carboxylic acid]
- Chromosome aberration (in vitro), result [1]: Negative
- Oxidative metabolites (M + 16) in fecal samples [2]: not detectable
- Oxidative metabolites (M + 16) in urine [2]: trace amounts
- half-life ([3]; both, Sprague-Dawley [Crl:CD(SD)], iv, 1 mg/kg, apparent plasma half-life (t1/2), range, iv, male and female): 11.4 to 16.2 min
- half-life ([3]; both, Sprague-Dawley [Crl:CD(SD)], po, plasma elimination half-life (t1/2), range, oral administration): 42.6 to 83.4 min
- half-life ([3]; both, Sprague-Dawley, iv, 1 mg/kg, t1/2, intravenous): < 16.2 min
- bioavailability ([3]; both, Sprague-Dawley, po): 0.53 to 1.19%
- half-life ([3]; both, Sprague-Dawley, po, t1/2, oral administration): < 83.4 min
- bioavailability ([3]; female, Sprague-Dawley [Crl:CD(SD)], po, 100 mg/kg): 0.83%
- clearance ([3]; female, Sprague-Dawley, iv, 1 mg/kg): 42.5 mL/min/kg
- Tmax ([3]; female, Sprague-Dawley, iv, 1 mg/kg, iv 1.0 mg/kg, Day 1, F): 1.8 min
- half-life ([3]; female, Sprague-Dawley, iv, 1 mg/kg, t1/2, iv 1.0 mg/kg, Day 1, F): 16.2 min
- bioavailability ([3]; female, Sprague-Dawley, po, 10 mg/kg): 1.19%
- bioavailability ([3]; female, Sprague-Dawley, po, 30 mg/kg): 0.77%
- AUC0-last/dose ([3]; iv 1.0 mg/kg, Day 1, F): 411.9 ng·h/mL/mg/kg
- AUC0-last/dose ([3]; iv 1.0 mg/kg, Day 1, M): 330.6 ng·h/mL/mg/kg
- Mean plasma clearance as % of hepatic blood flow ([3]; iv, females): 77.3%
- Mean plasma clearance as % of hepatic blood flow ([3]; iv, males): 93.6%
- clearance ([3]; male, Sprague-Dawley, iv, 1 mg/kg): 51.5 mL/min/kg
- Tmax ([3]; male, Sprague-Dawley, iv, 1 mg/kg, iv 1.0 mg/kg, Day 1, M): 1.8 min
- half-life ([3]; male, Sprague-Dawley, iv, 1 mg/kg, t1/2, iv 1.0 mg/kg, Day 1, M): 11.4 min
- bioavailability ([3]; male, Sprague-Dawley, po, 10 mg/kg): 0.54%
- bioavailability ([3]; male, Sprague-Dawley, po, 30 mg/kg): 0.92%
- bioavailability ([3]; male, Sprague-Dawley, po, 100 mg/kg): 0.53%
- AUC0-last/dose ([3]; oral gavage 10 mg/kg, Day 1, F): 4.92 ng·h/mL/mg/kg
- AUC0-last/dose ([3]; oral gavage 10 mg/kg, Day 1, M): 1.79 ng·h/mL/mg/kg
- AUC0-last/dose ([3]; oral gavage 10 mg/kg, Day 7, F): 5.89 ng·h/mL/mg/kg
- AUC0-last/dose ([3]; oral gavage 10 mg/kg, Day 7, M): 4.81 ng·h/mL/mg/kg
- AUC0-last/dose ([3]; oral gavage 30 mg/kg, Day 1, F): 3.17 ng·h/mL/mg/kg
- AUC0-last/dose ([3]; oral gavage 30 mg/kg, Day 1, M): 3.03 ng·h/mL/mg/kg
- AUC0-last/dose ([3]; oral gavage 30 mg/kg, Day 7, F): 3.56 ng·h/mL/mg/kg
- AUC0-last/dose ([3]; oral gavage 30 mg/kg, Day 7, M): 2.87 ng·h/mL/mg/kg
- AUC0-last/dose ([3]; oral gavage 100 mg/kg, Day 1, F): 3.41 ng·h/mL/mg/kg
- AUC0-last/dose ([3]; oral gavage 100 mg/kg, Day 1, M): 1.76 ng·h/mL/mg/kg
- AUC0-last/dose ([3]; oral gavage 100 mg/kg, Day 7, F): 2.79 ng·h/mL/mg/kg
- AUC0-last/dose ([3]; oral gavage 100 mg/kg, Day 7, M): 1.85 ng·h/mL/mg/kg
- Accumulation in plasma ([3]; repeated oral dosing for 7 consecutive days): No significant accumulation
- Mutagenicity, result [4]: not mutagenic
- Micronucleus formation (in vivo), result (Swiss albino (CD-1) mice): did not induce micronuclei; also recorded: Negative
- Metabolism (Phase I biotransformations) ([5]; 10 µM, 60 min, 37 °C, NADPH): not metabolized; also recorded: No Phase I biotransformations
- Level above which no metabolism was observed ([5]; 60 min incubation): ≤ 0.1 % of the parent drug
- Reverse mutation (in vitro), result [6]: Negative
- Findings (Sprague-Dawley rats; 30, 60, 100 mg/kg/day food ad-mix): No test-article related findings
- NOEL (Sprague-Dawley rats; food ad-mix, male and female rats, highest dose tested): 100 mg/kg/day
- AUC(0-t) ([7]; both, 30 mg/kg/day, food ad-mix 30 mg/kg/day, Day 90, Combined): 341 ng·h/mL
- AUC(0-t) ([7]; both, 100 mg/kg/day, food ad-mix 100 mg/kg/day, Day 7, Combined): 1040 ng·h/mL
- AUC(0-t) ([7]; both, 100 mg/kg/day, food ad-mix 100 mg/kg/day, Day 90, Combined): 1200 ng·h/mL
- AUC(0-t) ([7]; female, 30 mg/kg/day, food ad-mix 30 mg/kg/day, Day 90, Female): 389 ng·h/mL
- AUC(0-t) ([7]; female, 100 mg/kg/day, food ad-mix 100 mg/kg/day, Day 90, Female): 1400 ng·h/mL
- AUC0-24/dose ([7]; food ad-mix 30 mg/kg/day, Day 7, Combined): 5.92 ng·h/mL/mg/kg
- AUC0-24/dose ([7]; food ad-mix 30 mg/kg/day, Day 7, Female): 3.5 ng·h/mL/mg/kg
- AUC0-24/dose ([7]; food ad-mix 30 mg/kg/day, Day 7, Male): 8.34 ng·h/mL/mg/kg
- AUC0-24/dose ([7]; food ad-mix 30 mg/kg/day, Day 90, Combined): 11.4 ng·h/mL/mg/kg
- AUC0-24/dose ([7]; food ad-mix 30 mg/kg/day, Day 90, Female): 13.0 ng·h/mL/mg/kg
- AUC0-24/dose ([7]; food ad-mix 30 mg/kg/day, Day 90, Male): 9.75 ng·h/mL/mg/kg
- AUC0-24/dose ([7]; food ad-mix 60 mg/kg/day, Day 7, Combined): 6.61 ng·h/mL/mg/kg
- AUC0-24/dose ([7]; food ad-mix 60 mg/kg/day, Day 7, Female): 9.43 ng·h/mL/mg/kg
- AUC0-24/dose ([7]; food ad-mix 60 mg/kg/day, Day 7, Male): 3.79 ng·h/mL/mg/kg
- AUC0-24/dose ([7]; food ad-mix 60 mg/kg/day, Day 90, Combined): 13.3 ng·h/mL/mg/kg
- AUC0-24/dose ([7]; food ad-mix 60 mg/kg/day, Day 90, Female): 9.14 ng·h/mL/mg/kg
- AUC0-24/dose ([7]; food ad-mix 60 mg/kg/day, Day 90, Male): 17.5 ng·h/mL/mg/kg
- AUC0-24/dose ([7]; food ad-mix 100 mg/kg/day, Day 7, Combined): 10.4 ng·h/mL/mg/kg
- AUC0-24/dose ([7]; food ad-mix 100 mg/kg/day, Day 7, Female): 11.7 ng·h/mL/mg/kg
- AUC0-24/dose ([7]; food ad-mix 100 mg/kg/day, Day 7, Male): 9.15 ng·h/mL/mg/kg
- AUC0-24/dose ([7]; food ad-mix 100 mg/kg/day, Day 90, Combined): 12.0 ng·h/mL/mg/kg
- AUC0-24/dose ([7]; food ad-mix 100 mg/kg/day, Day 90, Female): 14.0 ng·h/mL/mg/kg
- AUC0-24/dose ([7]; food ad-mix 100 mg/kg/day, Day 90, Male): 10.0 ng·h/mL/mg/kg
- AUC(0-t) ([7]; male, 30 mg/kg/day, food ad-mix 30 mg/kg/day, Day 90, Male): 293 ng·h/mL
- AUC(0-t) ([7]; male, 100 mg/kg/day, food ad-mix 100 mg/kg/day, Day 90, Male): 1000 ng·h/mL
